Consider 5 compounds from ChEMBL document CHEMBL1151159, “Antineoplastic agents. 380. Isolation and X-ray crystal structure determination of isoaaptamine from the Republic of Singapore Hymeniacidon sp. and conversion to the phosphate prodrug hystatin 1” (2004).

One assay deals with NCI-H460. The assay is described as follows: Antineoplastic activity against human NCI-H460 cells. Type of assay: functional. The settings on record: read-out: ED50 (the source's name).
Another assay has as its system KM-20L2. The assay is described as follows: Antineoplastic activity against human KM20L2 cells. The settings on record: read-out: ED50 (the source's name). Type of assay: functional.
Another assay has as its system SK-MEL-5. The assay is described as follows: Antineoplastic activity against human SK-MEL-5 cells. Type of assay: functional. The note with it: read-out: ED50 (the source's name).
Assay [1] concerns Cryptococcus neoformans. The assay is described as follows: Antimicrobial activity against Cryptococcus neoformans by broth microdilution susceptibility assay. Type of assay: functional. Put shortly:
(§1)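 Yeast panel (Candida albicans, Cryptococcus neoformans) tested by broth microdilution following the NCCLS reference method for yeasts (M27-A). MIC taken as the lowest compound concentration giving no visible growth (optically clear).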
For orientation: Dilution methods test growth across graded concentrations, often in twofold steps.

The test system of the next assay is Candida albicans. The assay is described as follows: Antimicrobial activity against Candida albicans at 64 ug/ml by broth microdilution susceptibility assay. Type of assay: functional, organism-based. Put shortly: as §1
The next assay deals with Staphylococcus aureus. The assay is described as follows: Antimicrobial activity against Staphylococcus aureus by broth microdilution susceptibility assay. Type of assay: functional. In short, it runs like this: (§2)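 Bacteria tested by broth microdilution following the NCCLS standard for aerobically growing bacteria (M7-A4). MIC read as the lowest compound concentration that blocked all visible growth of the organism (optically clear wells).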

A further assay deals with Streptococcus pneumoniae. The assay is described as follows: Antimicrobial activity against Streptococcus pneumoniae by broth microdilution susceptibility assay. Type of assay: functional. In short, it runs like this:
as §2

The subject of assay [2] is Enterococcus faecalis. The assay is described as follows: Antimicrobial activity against Enterococcus faecalis by broth microdilution susceptibility assay. In kind it is functional. Put shortly: as §2
The test system of assay [3] is Micrococcus luteus. The assay is described as follows: Antimicrobial activity against Micrococcus luteus by broth microdilution susceptibility assay. In kind it is functional. Put shortly: as §2
The subject of the next assay is Enterobacter cloacae. The assay is described as follows: Antimicrobial activity against Enterobacter cloacae at 64 ug/ml by broth microdilution susceptibility assay. In kind it is functional, organism-based. In short, it runs like this: as §2
Assay [4] has as its system Stenotrophomonas maltophilia. The assay is described as follows: Antimicrobial activity against Stenotrophomonas maltophilia at 64 ug/ml by broth microdilution susceptibility assay. Type of assay: functional, organism-based. Put shortly: as §2
The next assay deals with Neisseria gonorrhoeae. The assay is described as follows: Antimicrobial activity against Neisseria gonorrhoeae by broth microdilution susceptibility assay. In kind it is functional. Put shortly:
as §2

A further assay deals with Escherichia coli. The assay is described as follows: Antimicrobial activity against Escherichia coli at 64 ug/ml by broth microdilution susceptibility assay. Type of assay: functional, organism-based. Put shortly: as §2
For another assay, the system named is P388. The assay is described as follows: Antineoplastic activity against mouse P388 cells. In kind it is functional. The note with it: read-out: ED50 (the source's name).
The subject of the next assay is OVCAR-3. The assay is described as follows: Antineoplastic activity against human OVCAR-3 cells. Type of assay: functional. The note with it: read-out: ED50 (the source's name).
Another assay concerns SF-295. The assay is described as follows: Antineoplastic activity against human SF295 cells. Type of assay: functional. The settings on record: read-out: ED50 (the source's name).
In the next assay the test system is A498. The assay is described as follows: Antineoplastic activity against human A498 cells. The note with it: read-out: ED50 (the source's name). In kind it is functional.
In assay [5] the test system is Cryptococcus neoformans. The assay is described as follows: Antimicrobial activity against Cryptococcus neoformans at 64 ug/ml by broth microdilution susceptibility assay. In kind it is functional, organism-based. Put shortly:
as §1

The test system of assay [6] is Enterococcus faecalis. The assay is described as follows: Antimicrobial activity against Enterococcus faecalis at 64 ug/ml by broth microdilution susceptibility assay. In kind it is functional, organism-based. Put shortly:
as §2

The subject of assay [7] is Micrococcus luteus. The assay is described as follows: Antimicrobial activity against Micrococcus luteus at 64 ug/ml by broth microdilution susceptibility assay. In kind it is functional, organism-based. Put shortly: as §2

In brackets after ≈: the same amount, converted by molar mass. Activity calls are given as the source filed them. The rule behind the calls is not given here.

For orientation: MIC means the lowest concentration found to suppress growth. Turning to `COc1cc2ccnc3c2c(c1O)N(C)C=C3` [ISOAAPTAMINE], the EC50 with NCI-H460 stood at 2.4 µg/mL (≈ 10.5 µM); with KM-20L2, 2.3 µg/mL (≈ 10.1 µM); in the assay on SK-MEL-5, 1.6 µg/mL (≈ 7.01 µM); in the assay on P388 it was 0.28 µg/mL (≈ 1.23 µM); in the assay on OVCAR-3, 1.2 µg/mL (≈ 5.26 µM); in the assay with SF-295, 2.6 µg/mL (≈ 11.4 µM). Also, in the assay with A498, the EC50 was determined as 2.2 µg/mL (≈ 9.64 µM). Also, the minimum inhibitory concentration (MIC) in the assay with Cryptococcus neoformans [1] was 64 µg/mL (≈ 280 µM); in the assay with Staphylococcus aureus, 16 µg/mL (≈ 70.1 µM); against Streptococcus pneumoniae it was 8 µg/mL (≈ 35 µM); in the assay on Enterococcus faecalis [2], 32 µg/mL (≈ 140 µM); against Micrococcus luteus [3], 32 µg/mL (≈ 140 µM); with Neisseria gonorrhoeae, less than 0.5 µg/mL. Further, the outcome (with Candida albicans; in the assay on Enterobacter cloacae; in [4]; with Escherichia coli) was inactive.
`COC1=Cc2ccnc3ccnc(c23)C1(OC)OC`: the EC50 in the assay on P388 stood at 59 µg/mL (≈ 228 µM).
In the case of `COC1=Cc2ccnc3ccnc(c23)C1=O` [DEMETHYLOXY-AAPTAMINE], the EC50 in the assay on NCI-H460 came out at 2.3 µg/mL (≈ 10.8 µM); in the assay on KM-20L2 it was 2.1 µg/mL (≈ 9.9 µM); in the assay on SK-MEL-5 it was 1 µg/mL (≈ 4.71 µM); in the assay on P388, 0.31 µg/mL (≈ 1.46 µM); with OVCAR-3, 0.39 µg/mL (≈ 1.84 µM); with SF-295, 2.8 µg/mL (≈ 13.2 µM). Further, the EC50 in the assay on A498 stood at 4.2 µg/mL (≈ 19.8 µM).
Consider `COc1cc2ccnc3c2c(c1OP(=O)([O-])[O-])N(C)C=C3.[Na+].[Na+]` [HYSTATIN 1], for which the EC50 is greater than 10 µg/mL with NCI-H460, greater than 10 µg/mL with KM-20L2 and 3 µg/mL in the assay with P388. Also, the outcome in the assay with Candida albicans, in the assay with Enterobacter cloacae, in the assay on Cryptococcus neoformans [5], in the assay on Enterococcus faecalis [6], in the assay with Micrococcus luteus [7] and in the assay with Escherichia coli was inactive. The MIC in the assay on Staphylococcus aureus is 64 µg/mL; with Streptococcus pneumoniae, 16 µg/mL; in the assay with Neisseria gonorrhoeae, less than 0.5 µg/mL.
For `COc1cc2ccnc3c2c(c1OC)NC=C3` [AAPTAMINE], the EC50 with NCI-H460 stood at 3.2 µg/mL (≈ 14 µM); with KM-20L2, 3.6 µg/mL (≈ 15.8 µM); in the assay on SK-MEL-5, 4.3 µg/mL (≈ 18.8 µM); in the assay with P388, 3.6 µg/mL (≈ 15.8 µM); in the assay on OVCAR-3, 4.9 µg/mL (≈ 21.5 µM); in the assay with SF-295, 4.1 µg/mL (≈ 18 µM). Further, the EC50 with A498 is 3.2 µg/mL (≈ 14 µM).
